# Results taken from ChEMBL document CHEMBL4130484, “Identification and optimization of novel 6-acylamino-2-aminoquinolines as potent Hsp90 C-terminal inhibitors” (Eur J Med Chem, 2017).
# Activity calls are given as the source filed them. No cut-off for these calls is given here.
# Assays:
# MCF7 [1] = test: Induction of apoptosis in human MCF7 cells assessed as viable cells level at 10 uM incubated for 24 hrs by Annexin V-FITC and propidium iodide staining based flow cytometry (reference value: 93.37%); assay type: functional
# MCF7 [2] = test: Induction of apoptosis in human MCF7 cells assessed as early apoptotic cells level at 2.5 uM incubated for 24 hrs by Annexin V-FITC and propidium iodide staining based flow cytometry (reference value: 1.93%); assay type: functional
# 4T1 [3] = test: Antitumor activity against mouse 4T1 cells implanted in BALB/c mouse assessed as inhibition of tumor growth at 30 mg/kg/day, ip for 2 weeks measured every 2 days; assay type: functional; conditions: 4T1, ip, read-out: TGI
# How it was run: (§1)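 BALB/c mice bearing 4T1 breast tumors were dosed ip daily for 2 weeks with vehicle, 10 or 30 mg/kg, starting once mean tumor volume reached 50 mm³. Tumor diameters were measured every two days; TGI derived.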
# MCF7 [4] = test: Induction of apoptosis in human MCF7 cells assessed as early apoptotic cells level at 10 uM incubated for 24 hrs by Annexin V-FITC and propidium iodide staining based flow cytometry (reference value: 1.93%); assay type: functional
# [5] = molecular target: T1, Heat shock protein HSP90 (Homo sapiens) (UniProt P07900+P08238); test: Inhibition of HSP90 C-terminal in human MCF7 cells assessed as reduction in ERK protein expression incubated for 24 hrs by Western blot method; assay type: cell-based
# How it was run: (§2)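 MCF7 cells incubated 24 h with various concentrations, then client protein levels read by Western blot. β-Actin served as loading control. AT13387 (1.0 µM), an N-terminal Hsp90 inhibitor, was the positive control.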
# MCF7 [6] = test: Antiproliferative activity against human MCF7 cells incubated for 72 hrs by MTT assay; assay type: functional, cell-based; conditions: MCF7, 72 h
# How it was run: (§3)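 MTT antiproliferation assay in MCF7 and SKBr3 breast cancer cells; IC50 determined.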
# MCF7 [7] = test: Induction of apoptosis in human MCF7 cells assessed as late apoptotic cells level at 5 uM incubated for 24 hrs by Annexin V-FITC and propidium iodide staining based flow cytometry (reference value: 4.19%); assay type: functional
# MCF7 [8] = test: Induction of apoptosis in human MCF7 cells assessed as late apoptotic cells level at 2.5 uM incubated for 24 hrs by Annexin V-FITC and propidium iodide staining based flow cytometry (reference value: 4.19%); assay type: functional
# MCF7 [9] = test: Induction of heat shock response in human MCF7 cells assessed as effect on HSP90 protein expression at 1 to 10 uM incubated for 24 hrs by Western blot method; assay type: cell-based; conditions: mcf7, 24 h; how it was run: as §2
# MCF7 [10] = test: Induction of apoptosis in human MCF7 cells assessed as late apoptotic cells level at 10 uM incubated for 24 hrs by Annexin V-FITC and propidium iodide staining based flow cytometry (reference value: 4.19%); assay type: functional
# MCF7 [11] = test: Inhibition of cell migration in human MCF7 cells incubated for 24 hrs by wound healing assay; assay type: functional, cell-based
# How it was run: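 Wound healing in MCF7 cells: the monolayer was scratched with a 200 µL sterile pipette tip, treated 24 h at various concentrations, then imaged.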
# MCF7 [12] = test: Induction of apoptosis in human MCF7 cells assessed as necrotic cells level at 10 uM incubated for 24 hrs by Annexin V-FITC and propidium iodide staining based flow cytometry (reference value: 0.51%); assay type: functional
# MCF7 [13] = test: Induction of apoptosis in human MCF7 cells assessed as necrotic cells level at 2.5 uM incubated for 24 hrs by Annexin V-FITC and propidium iodide staining based flow cytometry (reference value: 0.51%); assay type: functional
# 4T1 [14] = test: Antitumor activity against mouse 4T1 cells implanted in BALB/c mouse assessed as inhibition of tumor growth at 10 mg/kg/day, ip for 2 weeks measured every 2 days; assay type: functional; conditions: 4T1, ip, read-out: TGI; how it was run: as §1
# Mus musculus [15] = test: Toxicity in BALB/c mouse implanted with mouse 4T1 cells assessed as induction of body weight loss at 30 mg/kg/day, ip for 2 weeks measured every 2 days; assay type: organism-based; conditions: in vivo
# How it was run: (§4)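 4T1 tumor-bearing BALB/c mice were given vehicle, 10 or 30 mg/kg ip daily for 2 weeks from mean tumor volume 50 mm³. Body weight was monitored during treatment.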
# Mus musculus [16] = test: Toxicity in BALB/c mouse implanted with mouse 4T1 cells assessed as induction of body weight loss at 10 mg/kg/day, ip for 2 weeks measured every 2 days; assay type: organism-based; conditions: in vivo; how it was run: as §4
# [17] = molecular target: T1, Heat shock protein HSP90 (Homo sapiens); test: Inhibition of HSP90 C-terminal in human MCF7 cells assessed as reduction in Akt protein expression incubated for 24 hrs by Western blot method; assay type: cell-based; how it was run: as §2
# MCF7 [18] = test: Induction of apoptosis in human MCF7 cells assessed as necrotic cells level at 5 uM incubated for 24 hrs by Annexin V-FITC and propidium iodide staining based flow cytometry (reference value: 0.51%); assay type: functional
# [19] = Intrinsic aqueous solubility of the compound; assay type: physicochemical
# How it was run: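 Intrinsic aqueous solubility determined on a Gemini Profiler instrument.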
# MCF7 [20] = test: Induction of apoptosis in human MCF7 cells assessed as viable cells level at 5 uM incubated for 24 hrs by Annexin V-FITC and propidium iodide staining based flow cytometry (reference value: 93.37%); assay type: functional
# MCF7 [21] = test: Induction of heat shock response in human MCF7 cells assessed as effect on HSP70 protein expression at 1 to 10 uM incubated for 24 hrs by Western blot method; assay type: cell-based; conditions: mcf7, 24 h; how it was run: as §2
# MCF7 [22] = test: Induction of apoptosis in human MCF7 cells assessed as viable cells level at 2.5 uM incubated for 24 hrs by Annexin V-FITC and propidium iodide staining based flow cytometry (reference value: 93.37%); assay type: functional
# MCF7 [23] = test: Induction of apoptosis in human MCF7 cells assessed as early apoptotic cells level at 5 uM incubated for 24 hrs by Annexin V-FITC and propidium iodide staining based flow cytometry (reference value: 1.93%); assay type: functional
# [24] = Distribution coefficient, log D of the compound at pH 7.4; assay type: physicochemical; conditions: octanol/water
# How it was run: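 Log D at pH 7.4 measured on a PULSE platform.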
# 4T1 [25] = test: Antitumor activity against mouse 4T1 cells implanted in BALB/c mouse assessed as inhibition of lung metastasis at 30 mg/kg/day, ip for 2 weeks measured every 2 days by H and E staining; assay type: functional, organism-based
# How it was run: (§5)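 4T1 tumor-bearing BALB/c mice were dosed ip daily for 2 weeks with vehicle, 10 or 30 mg/kg, starting at mean tumor volume 50 mm³. Lung tissue was then examined for metastasis.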
# SK-BR-3 = test: Antiproliferative activity against human SKBR3 cells incubated for 72 hrs by MTT assay; assay type: functional, cell-based; conditions: SK-BR-3, 72 h; how it was run: as §3
# [26] = molecular target: T1, Heat shock protein HSP90 (Homo sapiens); test: Inhibition of HSP90 C-terminal in human MCF7 cells assessed as reduction in CDK6 protein expression incubated for 24 hrs by Western blot method; assay type: cell-based; how it was run: as §2
# [27] = Permeability coefficient of the compound at pH 7.4 by double-sink PAMPA; assay type: ADME; conditions: read-out: permeability
# How it was run: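 Double-sink PAMPA at pH 7.4 on a PAMPA Explorer instrument; Pe reported as mean ± SD, n = 3.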
# 4T1 [28] = test: Antitumor activity against mouse 4T1 cells implanted in BALB/c mouse assessed as inhibition of lung metastasis at 10 mg/kg/day, ip for 2 weeks measured every 2 days by H and E staining; assay type: functional, organism-based; how it was run: as §5
smiles,measurement,setting,value
Cc1cc(NCCN2CCCCC2)nc2ccc(NC(=O)c3ccc(Cl)c(Cl)c3)cc12,Activity,MCF7 [1],42.69%
same,Activity,MCF7 [2],1.57%
same,inhibition in vivo at 30 mg/kg/day,4T1 [3],47%
same,Activity,MCF7 [4],20.22%
same,inhibition,[5],Dose-dependent effect
same,IC50,MCF7 [6],1190 nM
same,Activity,MCF7 [7],12.8%
same,Activity,MCF7 [8],4.33%
same,Activity,MCF7 [9],Non-Toxic
same,Activity,MCF7 [10],31.59%
same,inhibition,MCF7 [11],Dose-dependent effect
same,Activity,MCF7 [12],5.5%
same,Activity,MCF7 [13],0.8%
same,inhibition in vivo at 10 mg/kg/day,4T1 [14],26%
same,Activity,Mus musculus [15],Non-Toxic
same,Activity,Mus musculus [16],Non-Toxic
same,inhibition,[17],Dose-dependent effect
same,Activity,MCF7 [18],3.13%
same,solubility,[19],70.8 µg/mL
same,Activity,MCF7 [20],78.86%
same,Activity,MCF7 [21],Non-Toxic
same,Activity,MCF7 [22],93.3%
same,Activity,MCF7 [23],5.21%
same,logD,[24],2.72
same,inhibition,4T1 [25],Active
same,IC50,SK-BR-3,1800 nM
same,inhibition,[26],Dose-dependent effect
same,Papp,[27],47.3 ×10⁻⁶ cm/s
same,inhibition,4T1 [28],Active
